Activity calls are given as the source filed them. The calls are words filed in the database; no cut-off is given here. Square brackets hold non-standard residues; d marks the D form. Peptide text beside a SMILES is read from it. * marks the point of attachment. ξ: configuration not given here. X1 = CCCCCCCCCCCCCCCC(=O)OCC(C*)OC(=O)CCCCCCCCCCCCCCC; Palmitoyl = CCCCCCCCCCCCCCCC(=O)*; ξC = NC(CS)C(=O)O
Assays:
Homo sapiens [1] = species: Homo sapiens; assay: Agonist activity at human TLR1/TLR2 V348A mutant expressed in HEK293T cells coexpressing NF-kappaB-driven luciferase reporter at 100 nM after 6 hrs by luciferase reporter gene assay; format: cell-based
In short: (§1)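 HEK293T cells stably carrying an NF-κB-driven luciferase reporter, in DMEM, were plated 18 h before transfection. They were co-transfected by lipofection with WT or point-mutant human TLR(2–1) and TLR(1–2) ectodomain/TIR-swap chimeras, and expression was checked by immunoblot. After 24 h, cells were stimulated for 6 h with 100 nM agonist or 20 or 50 ng/mL Pam3CSK4, then lysed for a luciferase read-out.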

Homo sapiens [2] = species: Homo sapiens; assay: Agonist activity at human TLR1/TLR2 Y332A mutant expressed in HEK293T cells coexpressing NF-kappaB-driven luciferase reporter at 100 nM after 6 hrs by luciferase reporter gene assay; format: cell-based; in short: as §1
[3] = target: T1, Toll-like receptor 1 (Homo sapiens) (UniProt Q15399); assay: Induction of human TLR1 homodimerization expressed in insect Hi5 cells by size exclusion chromatography
T1 sequence (whole entry): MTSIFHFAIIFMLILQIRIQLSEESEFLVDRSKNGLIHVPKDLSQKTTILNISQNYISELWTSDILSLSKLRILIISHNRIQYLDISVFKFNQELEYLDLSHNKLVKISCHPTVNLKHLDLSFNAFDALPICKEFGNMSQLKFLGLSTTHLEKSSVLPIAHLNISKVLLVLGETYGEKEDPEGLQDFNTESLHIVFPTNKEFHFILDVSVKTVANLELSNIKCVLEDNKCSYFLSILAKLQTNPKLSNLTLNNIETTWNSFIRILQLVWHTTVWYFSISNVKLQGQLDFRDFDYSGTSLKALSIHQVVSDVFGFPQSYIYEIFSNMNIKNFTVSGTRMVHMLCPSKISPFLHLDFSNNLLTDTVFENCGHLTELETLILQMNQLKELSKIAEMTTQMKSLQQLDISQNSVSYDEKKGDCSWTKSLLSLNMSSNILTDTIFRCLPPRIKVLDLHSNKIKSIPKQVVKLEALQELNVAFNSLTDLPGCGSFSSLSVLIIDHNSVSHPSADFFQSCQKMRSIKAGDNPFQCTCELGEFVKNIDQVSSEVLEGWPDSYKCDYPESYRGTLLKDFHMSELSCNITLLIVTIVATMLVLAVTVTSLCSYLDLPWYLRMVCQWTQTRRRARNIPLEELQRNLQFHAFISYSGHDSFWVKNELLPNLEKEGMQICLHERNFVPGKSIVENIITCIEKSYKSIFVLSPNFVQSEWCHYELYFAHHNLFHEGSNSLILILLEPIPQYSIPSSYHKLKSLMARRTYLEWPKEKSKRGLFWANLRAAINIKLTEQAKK
In short: (§2)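 Human TLR1 and TLR2 ectodomains were made in Hi5 insect cells, partially deglycosylated, and had the protein A tag cleaved by thrombin before purification. Protein at 1 μM (each alone, or both together) was incubated with 30 μM ligand in 25 mM HEPES pH 8.0, 150 mM NaCl, 10% DMSO for 4 h at room temperature. Dimer formation was then analysed by analytical gel filtration on Superdex 200.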

Homo sapiens [4] = species: Homo sapiens; assay: Agonist activity at human TLR2/TLR1 Y320A mutant expressed in HEK293T cells coexpressing NF-kappaB-driven luciferase reporter at 100 nM after 6 hrs by luciferase reporter gene assay; format: cell-based; in short: as §1
Homo sapiens [5] = species: Homo sapiens; assay: Agonist activity at human TLR2/TLR1 V339A mutant expressed in HEK293T cells coexpressing NF-kappaB-driven luciferase reporter at 100 nM after 6 hrs by luciferase reporter gene assay; format: cell-based; in short: as §1
Homo sapiens [6] = species: Homo sapiens; assay: Agonist activity at human TLR2/TLR1 F314A mutant expressed in HEK293T cells coexpressing NF-kappaB-driven luciferase reporter at 100 nM after 6 hrs by luciferase reporter gene assay; format: cell-based; in short: as §1
Homo sapiens [7] = species: Homo sapiens; assay: Agonist activity at human TLR2/TLR1 I319A mutant expressed in HEK293T cells coexpressing NF-kappaB-driven luciferase reporter at 100 nM after 6 hrs by luciferase reporter gene assay; format: cell-based; in short: as §1
Homo sapiens [8] = species: Homo sapiens; assay: Agonist activity at human TLR1/TLR2 F349A mutant expressed in HEK293T cells coexpressing NF-kappaB-driven luciferase reporter at 100 nM after 6 hrs by luciferase reporter gene assay; format: cell-based; in short: as §1
Homo sapiens [9] = species: Homo sapiens; assay: Agonist activity at human TLR1/TLR2 L328A mutant expressed in HEK293T cells coexpressing NF-kappaB-driven luciferase reporter at 100 nM after 6 hrs by luciferase reporter gene assay; format: cell-based; in short: as §1
Homo sapiens [10] = species: Homo sapiens; assay: Agonist activity at human TLR2/TLR1 H340A mutant expressed in HEK293T cells coexpressing NF-kappaB-driven luciferase reporter at 100 nM after 6 hrs by luciferase reporter gene assay; format: cell-based; in short: as §1
Homo sapiens [11] = species: Homo sapiens; assay: Agonist activity at human TLR2/TLR1 W258A mutant expressed in HEK293T cells coexpressing NF-kappaB-driven luciferase reporter at 100 nM after 6 hrs by luciferase reporter gene assay; format: cell-based; in short: as §1
Homo sapiens [12] = species: Homo sapiens; assay: Agonist activity at human TLR1/TLR2 D327A mutant expressed in HEK293T cells coexpressing NF-kappaB-driven luciferase reporter at 100 nM after 6 hrs by luciferase reporter gene assay; format: cell-based; in short: as §1
Homo sapiens [13] = species: Homo sapiens; assay: Agonist activity at human TLR2/TLR1 F312A mutant expressed in HEK293T cells coexpressing NF-kappaB-driven luciferase reporter at 100 nM after 6 hrs by luciferase reporter gene assay; format: cell-based; in short: as §1
Homo sapiens [14] = species: Homo sapiens; assay: Agonist activity at human TLR1/TLR2 L350A mutant expressed in HEK293T cells coexpressing NF-kappaB-driven luciferase reporter at 100 nM after 6 hrs by luciferase reporter gene assay; format: cell-based; in short: as §1
Homo sapiens [15] = species: Homo sapiens; assay: Agonist activity at human TLR1/TLR2 Y325A mutant expressed in HEK293T cells coexpressing NF-kappaB-driven luciferase reporter at 100 nM after 6 hrs by luciferase reporter gene assay; format: cell-based; in short: as §1
Homo sapiens [16] = species: Homo sapiens; assay: Agonist activity at human TLR1/TLR2 Y323A mutant expressed in HEK293T cells coexpressing NF-kappaB-driven luciferase reporter at 100 nM after 6 hrs by luciferase reporter gene assay; format: cell-based; in short: as §1
Homo sapiens [17] = species: Homo sapiens; assay: Agonist activity at human TLR1/TLR2 Y376 mutant expressed in HEK293T cells coexpressing NF-kappaB-driven luciferase reporter at 100 nM after 6 hrs by luciferase reporter gene assay; format: cell-based; in short: as §1
[18] = target: T2, Toll-like receptor 1/2 (Homo sapiens) (UniProt O60603+Q15399); assay: Antagonist activity at TLR2/TLR1 in human THP1 cells assessed as reduction in diprovoci-induced TNF production at 50 uM pre-incubated for 1 hr before diprovocim stimulation for 4 hrs by ELISA method; format: cell-based
[19] = target: T2, Toll-like receptor 1/2 (Homo sapiens); assay: Antagonist activity at TLR2/TLR1 in human THP1 cells assessed as reduction in diprovoci-induced TNF production at 5 uM pre-incubated for 1 hr before diprovocim stimulation for 4 hrs by ELISA method; format: cell-based
Homo sapiens [20] = species: Homo sapiens; assay: Agonist activity at human TLR2/TLR1 V339A mutant expressed in HEK293T cells coexpressing NF-kappaB-driven luciferase reporter at 50 ng/ml after 6 hrs by luciferase reporter gene assay; format: cell-based; in short: as §1
Homo sapiens [21] = species: Homo sapiens; assay: Agonist activity at human TLR1/TLR2 L328A mutant expressed in HEK293T cells coexpressing NF-kappaB-driven luciferase reporter at 20 ng/ml after 6 hrs by luciferase reporter gene assay; format: cell-based; in short: as §1
Homo sapiens [22] = species: Homo sapiens; assay: Agonist activity at human TLR2/TLR1 H340A mutant expressed in HEK293T cells coexpressing NF-kappaB-driven luciferase reporter at 50 ng/ml after 6 hrs by luciferase reporter gene assay; format: cell-based; in short: as §1
Homo sapiens [23] = species: Homo sapiens; assay: Agonist activity at human TLR1/TLR2 L350A mutant expressed in HEK293T cells coexpressing NF-kappaB-driven luciferase reporter at 20 ng/ml after 6 hrs by luciferase reporter gene assay; format: cell-based; in short: as §1
Homo sapiens [24] = species: Homo sapiens; assay: Agonist activity at human TLR2/TLR1 Y320A mutant expressed in HEK293T cells coexpressing NF-kappaB-driven luciferase reporter at 50 ng/ml after 6 hrs by luciferase reporter gene assay; format: cell-based; in short: as §1
Homo sapiens [25] = species: Homo sapiens; assay: Agonist activity at human TLR1/TLR2 F349A mutant expressed in HEK293T cells coexpressing NF-kappaB-driven luciferase reporter at 20 ng/ml after 6 hrs by luciferase reporter gene assay; format: cell-based; in short: as §1
Homo sapiens [26] = species: Homo sapiens; assay: Agonist activity at human TLR1/TLR2 D327A mutant expressed in HEK293T cells coexpressing NF-kappaB-driven luciferase reporter at 20 ng/ml after 6 hrs by luciferase reporter gene assay; format: cell-based; in short: as §1
Homo sapiens [27] = species: Homo sapiens; assay: Agonist activity at human TLR1/TLR2 Y325A mutant expressed in HEK293T cells coexpressing NF-kappaB-driven luciferase reporter at 20 ng/ml after 6 hrs by luciferase reporter gene assay; format: cell-based; in short: as §1
Homo sapiens [28] = species: Homo sapiens; assay: Agonist activity at human TLR2/TLR1 F312A mutant expressed in HEK293T cells coexpressing NF-kappaB-driven luciferase reporter at 50 ng/ml after 6 hrs by luciferase reporter gene assay; format: cell-based; in short: as §1
[29] = target: T2, Toll-like receptor 1/2 (Homo sapiens); assay: Induction of human TLR2/TLR1 heterodimerization expressed in insect Hi5 cells by size exclusion chromatography; in short: as §2
[30] = target: Toll-like receptor 2 (Homo sapiens) (UniProt O60603); assay: Induction of human TLR2 homodimerization expressed in insect Hi5 cells by size exclusion chromatography; in short: as §2
Homo sapiens [31] = species: Homo sapiens; assay: Agonist activity at human TLR1/TLR2 V348A mutant expressed in HEK293T cells coexpressing NF-kappaB-driven luciferase reporter at 20 ng/ml after 6 hrs by luciferase reporter gene assay; format: cell-based; in short: as §1
Homo sapiens [32] = species: Homo sapiens; assay: Agonist activity at human TLR1/TLR2 Y376 mutant expressed in HEK293T cells coexpressing NF-kappaB-driven luciferase reporter at 20 ng/ml after 6 hrs by luciferase reporter gene assay; format: cell-based; in short: as §1
Homo sapiens [33] = species: Homo sapiens; assay: Agonist activity at human TLR1/TLR2 Y323A mutant expressed in HEK293T cells coexpressing NF-kappaB-driven luciferase reporter at 20 ng/ml after 6 hrs by luciferase reporter gene assay; format: cell-based; in short: as §1
Homo sapiens [34] = species: Homo sapiens; assay: Agonist activity at human TLR2/TLR1 F314A mutant expressed in HEK293T cells coexpressing NF-kappaB-driven luciferase reporter at 50 ng/ml after 6 hrs by luciferase reporter gene assay; format: cell-based; in short: as §1
Homo sapiens [35] = species: Homo sapiens; assay: Agonist activity at human TLR2/TLR1 W258A mutant expressed in HEK293T cells coexpressing NF-kappaB-driven luciferase reporter at 50 ng/ml after 6 hrs by luciferase reporter gene assay; format: cell-based; in short: as §1
Homo sapiens [36] = species: Homo sapiens; assay: Agonist activity at human TLR1/TLR2 Y332A mutant expressed in HEK293T cells coexpressing NF-kappaB-driven luciferase reporter at 20 ng/ml after 6 hrs by luciferase reporter gene assay; format: cell-based; in short: as §1
Homo sapiens [37] = species: Homo sapiens; assay: Agonist activity at human TLR2/TLR1 I319A mutant expressed in HEK293T cells coexpressing NF-kappaB-driven luciferase reporter at 50 ng/ml after 6 hrs by luciferase reporter gene assay; format: cell-based; in short: as §1

Sequence of Toll-like receptor 2 (Homo sapiens) (O60603 whole entry): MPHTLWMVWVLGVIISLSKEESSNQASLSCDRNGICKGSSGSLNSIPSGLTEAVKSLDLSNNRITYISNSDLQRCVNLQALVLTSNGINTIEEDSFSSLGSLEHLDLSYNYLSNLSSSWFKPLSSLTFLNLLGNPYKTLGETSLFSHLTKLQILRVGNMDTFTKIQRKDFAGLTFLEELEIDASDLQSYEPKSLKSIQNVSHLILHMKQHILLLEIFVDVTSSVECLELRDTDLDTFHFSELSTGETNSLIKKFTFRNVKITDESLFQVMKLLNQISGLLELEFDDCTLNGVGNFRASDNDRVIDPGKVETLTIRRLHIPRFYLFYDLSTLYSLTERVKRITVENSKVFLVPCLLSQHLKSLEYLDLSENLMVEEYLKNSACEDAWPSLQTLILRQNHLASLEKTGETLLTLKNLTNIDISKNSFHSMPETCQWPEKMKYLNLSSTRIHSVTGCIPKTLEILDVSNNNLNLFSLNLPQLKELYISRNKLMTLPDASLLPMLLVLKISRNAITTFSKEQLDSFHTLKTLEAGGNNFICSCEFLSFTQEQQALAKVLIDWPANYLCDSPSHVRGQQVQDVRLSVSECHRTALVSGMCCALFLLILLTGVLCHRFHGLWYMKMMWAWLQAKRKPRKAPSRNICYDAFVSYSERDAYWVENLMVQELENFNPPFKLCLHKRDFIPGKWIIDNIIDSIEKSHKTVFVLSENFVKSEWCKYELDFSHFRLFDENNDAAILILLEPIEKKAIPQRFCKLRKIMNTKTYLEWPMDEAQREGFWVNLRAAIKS

O=C(N[C@H]1C[C@@H]1c1ccccc1)[C@@H]1CN(C(=O)c2ccc(C(=O)N3C[C@@H](C(=O)N[C@H]4C[C@@H]4c4ccccc4)[C@H](C(=O)N[C@H]4C[C@@H]4c4ccccc4)C3)cc2)C[C@H]1C(=O)N[C@H]1C[C@@H]1c1ccccc1
Activity (Homo sapiens [1]): inactive | Activity (Homo sapiens [2]): Active | Activity [3]: inactive | Activity (Homo sapiens [4]): inactive | Activity (Homo sapiens [5]): inactive | Activity (Homo sapiens [6]): Active | Activity (Homo sapiens [7]): inactive | Activity (Homo sapiens [8]): inactive | Activity (Homo sapiens [9]): Active | Activity (Homo sapiens [10]): inactive | Activity (Homo sapiens [11]): inactive | Activity (Homo sapiens [12]): Active | Activity (Homo sapiens [13]): Active | Activity (Homo sapiens [14]): Active | Activity (Homo sapiens [15]): inactive | Activity (Homo sapiens [16]): inactive | Activity (Homo sapiens [17]): Active

O=C(N[C@H]1C[C@@H]1c1ccccc1)[C@@H]1CN(C(=O)c2ccccc2)C[C@H]1C(=O)N[C@H]1C[C@@H]1c1ccccc1
inhibition [18]: Active | inhibition [19]: Active

CCCCCCCCCCCCCCCC(=O)NC(CSCC(COC(=O)CCCCCCCCCCCCCCC)OC(=O)CCCCCCCCCCCCCCC)C(=O)N[C@@H](CO)C(=O)N[C@@H](CCCCN)C(=O)N[C@@H](CCCCN)C(=O)N[C@@H](CCCCN)C(=O)N[C@@H](CCCCN)C(=O)O (stereo partly drawn) (Palmitoyl-[ξC](X1)SKKKK-OH)
Activity (Homo sapiens [20]): inactive | Activity (Homo sapiens [21]): inactive | Activity [3]: inactive | Activity (Homo sapiens [22]): inactive | Activity (Homo sapiens [23]): inactive | Activity (Homo sapiens [24]): inactive | Activity (Homo sapiens [25]): inactive | Activity (Homo sapiens [26]): inactive | Activity (Homo sapiens [27]): inactive | Activity (Homo sapiens [28]): inactive | Activity [29]: Active | Activity [30]: inactive | Activity (Homo sapiens [31]): inactive | Activity (Homo sapiens [32]): inactive | Activity (Homo sapiens [33]): inactive | Activity (Homo sapiens [34]): inactive | Activity (Homo sapiens [35]): inactive | Activity (Homo sapiens [36]): inactive | Activity (Homo sapiens [37]): inactive

Source: ChEMBL document CHEMBL4392821
